NadD block – NadD (S. aureus) enzyme inhibition; purified NadD enzyme, colorimetric absorbance read-out; hit rate 0.78% among 360,000; inhibition, % at 20 µM; in the data active = inhibition above about 26%
core dimer inh – HCV core protein dimerization inhibition; TR-FRET GST/Flag-core106 dimerization, 1536-well; inhibition, % at 5 µM; hit rate 0.33% among 300,000; AID 1899;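 active = inhibition above the mean of all tested compounds plus 3 SD, set per screening campaign, cut at about 45% in these data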
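Test system: GST/Flag-tagged HCV core106 proteins; Medium: KF-containing HEPES buffer, pH 7.45, DTT, CHAPS, BSA; Times: compound-protein-antibody incubation 4 h at 22.5 °C; Detection: TR-FRET 671 and 617 nm emission; Benchmarks: wells lacking GST-core106 and wells with excess unlabelled core106.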
Pemphigus Ab inh – human desmoglein-3 autoantibody binding inhibition. binding (percent of control), % at 10 µM. AID 588358. hit rate 0.48% among 310,000. P32926. DSG3-coupled beads, scFv-anti-DSG3-GFP binding, flow cytometry; stronger effect = lower value;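 active = binding more than 3 SD below its plate's average and above zero; inconclusive = below that plate limit but binding exactly zero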;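 also: hits lower antibody fragment binding to DSG3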
Rce1 inh – inhibitors of yeast Ras-converting enzyme | yeast membranes, quenched prenylated peptide cleavage fluorescence | calls only | hit rate 0.27% among 290,000 | AID 2563;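 active = fall in fluorescence gain of 50% or more versus controls, with final raw signal at or below 3038400; inconclusive = same 50% fall but final raw signal above 3038400; inactive = fall in fluorescence gain under 50%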;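 also: plate controls were neutral control wells for no effect and wells lacking membranes for full effect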
Target sequence (Q03530 whole entry, looked up): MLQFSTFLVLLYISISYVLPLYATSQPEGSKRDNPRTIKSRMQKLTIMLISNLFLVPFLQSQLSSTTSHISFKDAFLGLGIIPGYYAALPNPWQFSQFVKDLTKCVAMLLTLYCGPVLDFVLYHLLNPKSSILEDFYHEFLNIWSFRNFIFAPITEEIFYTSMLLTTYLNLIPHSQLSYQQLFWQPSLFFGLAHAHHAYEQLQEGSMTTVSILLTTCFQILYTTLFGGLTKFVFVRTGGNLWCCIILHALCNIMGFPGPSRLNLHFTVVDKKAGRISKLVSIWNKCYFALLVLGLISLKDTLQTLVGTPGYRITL
Tb MetRS inh – Trypanosoma brucei MetRS inhibition; purified T. brucei MetRS, ATP depletion, Kinase-Glo luminescence; inhibition, % at 11.9 µM; hit rate 0.4% among 360,000; AID 624268;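 active = inhibition above a per-plate cutoff of the control wells' mean inhibition plus 3 SD, cut at about 5.5% in these data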;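 also: 0% = DMSO wells median and 100% = median of wells with control inhibitor compound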
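technique = Kinase-Glo luminescence, ATP depletion format | system = purified MetRS (methionyl-tRNA synthetase) enzyme from Trypanosoma brucei | timing = 15 min preincubation, 2 h reaction, all 25 °C | evaluation = percent inhibition versus plate control medians | dosing = single dose, 11.9 µM final nominal, 0.9% final DMSO | also added = substrates ATP, L-methionine and bulk Escherichia coli tRNA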
NadD conf – confirmation of Staphylococcus aureus NadD inhibitors | purified S. aureus NadD, colorimetric enzyme assay | AID 624309 | shares compounds with NadD block | hit rate 13% among 2,000 | inhibition, % at 20 µM; in the data active = inhibition mostly above about 42%, no sharp cut-off; inactive = mostly below about 42%
Active calls of the source: *; i = inactive; u = inconclusive; x = no result given. Shown are actives, neighbours in structure and some others; about 1.9% of the full set was active somewhere.

SMILES | NadD block | core dimer inh | Pemphigus Ab inh | Rce1 inh | Tb MetRS inh | NadD conf
O=C(Cn1cnc2c(oc3ccccc32)c1=O)NCCc1ccccc1 | -5 | 6 | 84 | i | 0 | x
C#CCn1c(=NC(=O)c2ccc(S(=O)(=O)N3CCCc4ccccc43)cc2)sc2cc(S(N)(=O)=O)ccc21 | 50* | 52* | 108 | i | 0 | 39
Cc1cccc2sc(NNC(=O)c3cc(=O)c4ccccc4o3)nc12 | 45* | 7 | 105 | i | 0 | 60*
COc1ccc(C(=O)N/N=C/c2ccc(OC)c(COc3ccccc3)c2)cc1 | -1 | 6 | 107 | i | -1 | x
CCCCN1CC(=O)N2[C@H]3c4cc(Cl)ccc4OC[C@@H]3[C@H](C(=O)OCC)[C@]2(C)C1=O | -1 | x | 102 | x | -1 | x
Cc1cc2cc(CNC(=O)Nc3ccccc3)ccc2[nH]1 | 49* | 4 | 76* | i | 0 | -5
Cc1ccc(-c2cccc(C3CC=CC4C3C(=O)N(Cc3ccccc3)C4c3ccc(C(F)(F)F)cc3)c2)cc1 (configuration not stated) | 20 | 16 | x | i | 0 | x
CC(C)OCCCNc1ncnc2c1nc1n2CCCC1 | -3 | x | 101 | i | 0 | x
CN(C)C(=O)CN1CCN(c2nc3nonc3nc2N2CCCCC2)CC1 | 2 | -2 | 123 | i | 2 | x
CC(C)C[C@H]1CN([C@@H](Cc2ccccc2)CN2CCC[C@@H]2CN2C(=O)C(=O)NC[C@@H]2Cc2ccc(O)cc2)C(=O)C(=O)N1CC1CCCCCC1 | 12 | x | x | x | 0 | x
COc1ccc(/C=C/C(=O)NC(=S)Nc2ccc(S(=O)(=O)N=C(N)N)cc2)cc1OC | 30* | 20 | 113 | i | -1 | -3
C/C(CC(=O)Nc1ccccn1)=N\NC(=O)c1cccc(C)c1 | -2 | 4 | 98 | i | 0 | x
CCN(C(=O)COC(=O)C1=COCCO1)c1c(N)n(Cc2ccccc2)c(=O)[nH]c1=O | 3 | x | 73 | x | 0 | x
CCC(C)c1ccc(C2C3=C(Nc4nc(N)[nH]c(=O)c42)c2ccccc2C3=O)cc1 (configuration not stated) | 37* | 11 | 87 | i | 0 | 11
COc1ccc(/C=N/NC(=O)c2nc(Cl)c(Cl)c(N)c2Cl)cc1COc1ccc(F)cc1F | 53* | 53* | 107 | i | 0 | 4
Nc1c(C(=O)Nc2ccc(S(=O)(=O)N3CCCC3)cc2)sc2nc3ccc(OC(F)(F)F)cc3cc12 | 28 | 63* | 113 | i | 0 | x
COc1cc(OC)cc(C(=O)OCC(=O)Nc2cccc(C(C)=O)c2)c1 | -3 | 9 | 115 | i | -1 | x
COc1ccc(C2Nc3ccccc3C(=O)N2Cc2ccco2)cc1COc1ccccc1F (configuration not stated) | 14 | 46* | 103 | i | 0 | x
CC(C)CNC(=S)N(CCCO)Cc1cc2cc3c(cc2[nH]c1=O)OCCO3 | 1 | 5 | 115 | i | 0 | x
C=CCN(CC=C)S(=O)(=O)c1ccc(NC(=S)NC(=O)/C=C/c2cccc3ccccc23)cc1 | 31* | 56* | 94 | i | -1 | 4
O=C(N/N=C/c1cn(-c2cccs2)nc1-c1ccccc1)c1ccccc1O | 34* | 20 | 87 | i | 0 | 19
O=[N+]([O-])c1ccc(/C=N/Nc2nc(-c3ccccc3)c3cc(Br)ccc3n2)o1 | 41* | 8 | 93 | i | -1 | 12
Cc1ccc(-n2nc3c(c2NC(=O)/C=C\c2ccc4c(c2)OCO4)CSC3)c(C)c1 | 31* | 4 | 88 | i | 0 | 57*
O=C/C(=C\Nc1ccc(Cl)cn1)c1nc2ccccc2o1 | -2 | 17 | 107 | i | -2 | x
CCNC(=S)N/N=C1\C(=O)c2cccc3cccc1c23 | -8 | -3 | 104 | i | -1 | x
CCOC(=O)/C(C#N)=C/Nc1ccccc1OC | -4 | -2 | x | i | -1 | x
CSc1ccccc1C(=O)Nc1ccc2c(c1)CCC2 | -3 | 4 | 103 | i | -1 | x
COc1cc(/C=N/NC(=O)COc2c(C)cc([N+](=O)[O-])cc2C)ccc1OC(=O)c1ccccc1Br | 33* | 37 | 93 | i | 0 | -3

Assay outcomes as filed in PubChem.
